Data set [1] is described as follows: melting temperature; fluorescence melt of hairpins on a sequencing array, two-state fit, raised by 9.35 °C to match UV melts. The following applies: sodium 0.088 M. The essentials: (§1)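 Folding enthalpy and melting temperature come from bootstrapped two-state fits to Cy3 fluorescence of library hairpins carrying annealed Cy3 and quencher oligos on a sequenced MiSeq flow cell. Imaging was done in 50 mM Na-HEPES pH 8.0, 25 mM NaCl, stepping by 2.5 °C up to 60 °C, and signals were normalised to pre-quench Cy3 and to control constructs. Results of four replicates were combined by inverse variance, and fitted temperatures were raised by 9.35 °C to match UV melts.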

Data set [2] is described as follows: folding enthalpy; higher = less favourable; fluorescence melt of hairpins on a sequencing array, two-state fit. The following applies: sodium 0.088 M. The essentials: as §1

In the case of GCGATTGGTCGC ((((....)))), the Tm in data set [1] turned out to be 52.1 °C. Further, in data set [2], the folding enthalpy was -23.4 kcal/mol.

With GCGATTGTTCGC ((((....)))), the Tm in data set [1] is 51.6 °C. For the same sequence, the folding enthalpy in data set [2] is -24.5 kcal/mol.

In the case of GCGCAAGGAAACCTGCAC (.(((.(....).))).), the Tm in data set [1] turned out to be 29.3 °C. For the same sequence, the folding enthalpy in data set [2] is -17 kcal/mol.

In the case of GCGCAAGGAAACCTGCGC (((((.(....).))))), the Tm in data set [1] turned out to be 62.4 °C. The folding enthalpy in data set [2] is -41.7 kcal/mol.

For GCGCAAGGAAACTCACGC (((..((....))..))), the Tm in data set [1] came to 28.4 °C. For the same sequence, in data set [2], the folding enthalpy was -15 kcal/mol.

Turning to GCGCAAGGAAACTCGCAC (.((.((....)).)).), the Tm in data set [1] was 27.2 °C. In data set [2], the folding enthalpy is -13.1 kcal/mol.

With GCGCAAGGAAACTTACGC (((.(((....))).))), in data set [1], the Tm was 46 °C. For the same sequence, the folding enthalpy in data set [2] was -30.6 kcal/mol.

On to GCGCACCCGAAAGGGCGC (((..(((....)))))), for which the Tm in data set [1] was 67 °C. Also, the folding enthalpy in data set [2] is -20.5 kcal/mol.

Turning to GCGCACGAAAGTGCACGC ((((((....)))..))), the Tm in data set [1] is 61.1 °C. In addition, the folding enthalpy in data set [2] is -14.6 kcal/mol.

Consider GCGCACGAAAGTGGTCGC ((((((....)))..))), for which, in data set [1], the Tm is 53.4 °C. Further, the folding enthalpy in data set [2] is -13.8 kcal/mol.

Take GCGCACGGAAACACGCGC ((((..(....)..)))): the Tm in data set [1] came to 51.6 °C. In addition, the folding enthalpy in data set [2] is -32.9 kcal/mol.

Consider GCGCACGGAAACGCACGC (((..((....))..))), for which, in data set [1], the Tm turned out to be 42.2 °C. Besides, the folding enthalpy in data set [2] is -31.2 kcal/mol.

As for GCGCACGGAAACGTGTGC ((.((((....)))).)), the Tm in data set [1] was 67.7 °C. The folding enthalpy in data set [2] was -41 kcal/mol.

For the sequence GCGCAGACGAAAGTCCGC (((..(((....)))))), the Tm in data set [1] was found to be 52.4 °C. Moreover, the folding enthalpy in data set [2] is -25 kcal/mol.

Take GCGCAGCGAAAGCAGAGC ((.(.((....)).).)): the Tm in data set [1] came out at 54.6 °C. The folding enthalpy in data set [2] is -15.7 kcal/mol.

On to GCGCAGCGAAAGCTAAGC ((..(((....)))..)), for which the Tm in data set [1] is 58.4 °C. Moreover, the folding enthalpy in data set [2] was -17.7 kcal/mol.

For the sequence GCGCAGCGAAAGCTACGC (((.(((....))).))), in data set [1], the Tm amounted to 53.5 °C. Further, the folding enthalpy in data set [2] was -35 kcal/mol.

In the case of GCGCAGTCGAAAGACCGC (((..(((....)))))), in data set [1], the Tm was 52.8 °C. Further, in data set [2], the folding enthalpy is -26.1 kcal/mol.

Consider GCGCATACGAAAGTACGC (((..(((....)))))), for which the Tm in data set [1] stood at 44.9 °C. Further, the folding enthalpy in data set [2] is -22.7 kcal/mol.

Regarding GCGCATCGAAAGATTCGC (((.(((....))).))), the Tm in data set [1] worked out at 52.2 °C. Besides, in data set [2], the folding enthalpy was -38.9 kcal/mol.

In the case of GCGCATTCGAAAGAACGC (((..(((....)))))), the Tm in data set [1] was 41.4 °C. Moreover, the folding enthalpy in data set [2] is -18.8 kcal/mol.

GCGCCAACGAAAGTTCGC (((..(((....)))))): the Tm in data set [1] was found to be 43.5 °C. For the same sequence, the folding enthalpy in data set [2] is -24.3 kcal/mol.

With GCGCCACGAAAGTGCCGC (((.(((....))).))), the Tm in data set [1] was determined as 56.3 °C. In addition, the folding enthalpy in data set [2] is -26.9 kcal/mol.

For the sequence GCGCCCCGAAAGGGTCGC (((.(((....))).))), the Tm in data set [1] was 68 °C. The folding enthalpy in data set [2] is -45.8 kcal/mol.

As for GCGCCCGAAAGGGGACGC ((((((....)))..))), the Tm in data set [1] was 62.2 °C. In addition, the folding enthalpy in data set [2] is -19.6 kcal/mol.

Turning to GCGCCCGGAAACGGACGC (((.(((....))).))), in data set [1], the Tm amounted to 66.1 °C. The folding enthalpy in data set [2] was -47 kcal/mol.

On to GCGCCCGTGCGC ((((....)))), for which the Tm in data set [1] amounted to 66.5 °C. Moreover, the folding enthalpy in data set [2] is -10.3 kcal/mol.

In the case of GCGCCGCGAAAGCACCGC (((..((....))..))), in data set [1], the Tm is 46.2 °C. The folding enthalpy in data set [2] was -16.7 kcal/mol.

Regarding GCGCCGCGAAAGCTGAGC ((.(.((....)).).)), the Tm in data set [1] is 57.5 °C. In addition, in data set [2], the folding enthalpy is -20 kcal/mol.

Regarding GCGCCGGGAAACCGACGC (((.(((....))).))), the Tm in data set [1] stood at 60.9 °C. In addition, the folding enthalpy in data set [2] was -46.8 kcal/mol.

As to GCGCCTCGAAAGAGTCGC (((.(((....))).))), the Tm in data set [1] was found to be 58.7 °C. Besides, the folding enthalpy in data set [2] is -38.3 kcal/mol.

Turning to GCGCCTGGAAACAAGCGC ((((.((....)).)))), the Tm in data set [1] was found to be 52.8 °C. Moreover, the folding enthalpy in data set [2] is -41.6 kcal/mol.

Take GCGCGACCGAAAGGTCGC (((..(((....)))))): in data set [1], the Tm stood at 68.5 °C. Besides, in data set [2], the folding enthalpy was -5.08 kcal/mol.

Turning to GCGCGAGGAAACCCACGC (((.(.(....).).))), the Tm in data set [1] was 40 °C. The folding enthalpy in data set [2] was -20.3 kcal/mol.

Regarding GCGCGAGGAAACTCGCAC (.(((((....))))).), the Tm in data set [1] worked out at 49.4 °C. Also, the folding enthalpy in data set [2] was -11.4 kcal/mol.

For GCGCGAGGAAACTCGTGC ((.((((....)))).)), the Tm in data set [1] amounted to 62.9 °C. The folding enthalpy in data set [2] is -42.3 kcal/mol.

With GCGCGCGAAAGCGCTCGC ((((((....)))..))), the Tm in data set [1] stood at 59.4 °C. Moreover, the folding enthalpy in data set [2] is -10.5 kcal/mol.

Source of the values: the array DNA melting data of Ke et al. (doi:10.1101/2024.01.08.574731).
